Laboratory results taken from ChEMBL document CHEMBL1140235, “Novel 4-(4-aryl)cyclohexyl-1-(2-pyridyl)piperazines as Delta(8)-Delta(7) sterol isomerase (emopamil binding protein) selective ligands with antiproliferative activity” (J Med Chem, 2008).

Columns and labels:
[1] = molecular target: Sigma non-opioid intracellular receptor 1 (Cavia porcellus, UniProt Q60492); assay: Displacement of [3H](+)-pentazocine from sigma 1 receptor in guinea pig brain membrane without cerebellum; assay type: cell membranes
Procedure, shortened: (§1)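 Radioligand displacement run by previously published methods, EBP per Moebius and σ1/σ2 per Matsumoto. Tissues from male Dunkin guinea pigs and Wistar Hannover rats (250–300 g). IC50 from six to nine drug concentrations in two or three experiments, samples in duplicate.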

[2] = tested on: PC-3; assay: Cytotoxicity against human PC3 cells assessed as LDH release at 100 uM after 24 hrs relative to untreated control; assay type: functional
Procedure, shortened: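 PC-3 cells exposed to test compound for 24 h at 37 °C, 5% CO2. LDH release into the medium was measured fluorimetrically (ex 560/em 590 nm) after 10 min with substrate mix at room temperature, then stop solution. Total LDH taken from lysed untreated wells. % cytotoxicity = 100 × (treated medium LDH − background)/(total LDH − background).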

[3] = molecular target: T1, 3-beta-hydroxysteroid-Delta(8),Delta(7)-isomerase (Cavia porcellus, UniProt Q60490); assay: Displacement of [3H](-)-(S)-emopamil from EBP in guinea pig liver membrane; assay type: cell membranes; procedure, shortened: as §1
T1 sequence (Q60490 whole entry): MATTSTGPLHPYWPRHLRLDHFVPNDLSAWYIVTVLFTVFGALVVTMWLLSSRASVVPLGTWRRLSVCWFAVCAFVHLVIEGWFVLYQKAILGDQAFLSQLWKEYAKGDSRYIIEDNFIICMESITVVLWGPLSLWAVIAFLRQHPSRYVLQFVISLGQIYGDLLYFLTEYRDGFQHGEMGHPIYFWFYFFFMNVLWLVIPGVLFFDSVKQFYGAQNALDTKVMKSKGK

[4] = species: Cavia porcellus; assay: Selectivity ratio of Ki for sigma 1 receptor in guinea pig brain membrane without cerebellum to Ki for EBP in guinea pig liver membrane; assay type: cell membranes
[5] = Selectivity ratio of Ki for sigma 2 receptor in rat liver membrane to Ki for EBP in guinea pig liver membrane; assay type: cell membranes
[6] = Displacement of [3H]-DTG from sigma 2-type opioid receptor in rat liver membrane in presence of (+)-pentazocine; assay type: cell membranes; procedure, shortened: as §1
[7] = molecular target: D(2) dopamine receptor (Rattus norvegicus, UniProt P61169); assay: Displacement of [3H]spiroperidol from dopamine D2 receptor in rat striatal membrane; assay type: cell membranes, Striatum
[8] = molecular target: T2, Adrenergic receptor alpha-1 (Rattus norvegicus, UniProt P15823+P23944+P43140); assay: Displacement of [3H]prazosin from adrenergic alpha1 receptor in rat cortical membrane; assay type: cell membranes
T2 sequence (P15823 whole entry): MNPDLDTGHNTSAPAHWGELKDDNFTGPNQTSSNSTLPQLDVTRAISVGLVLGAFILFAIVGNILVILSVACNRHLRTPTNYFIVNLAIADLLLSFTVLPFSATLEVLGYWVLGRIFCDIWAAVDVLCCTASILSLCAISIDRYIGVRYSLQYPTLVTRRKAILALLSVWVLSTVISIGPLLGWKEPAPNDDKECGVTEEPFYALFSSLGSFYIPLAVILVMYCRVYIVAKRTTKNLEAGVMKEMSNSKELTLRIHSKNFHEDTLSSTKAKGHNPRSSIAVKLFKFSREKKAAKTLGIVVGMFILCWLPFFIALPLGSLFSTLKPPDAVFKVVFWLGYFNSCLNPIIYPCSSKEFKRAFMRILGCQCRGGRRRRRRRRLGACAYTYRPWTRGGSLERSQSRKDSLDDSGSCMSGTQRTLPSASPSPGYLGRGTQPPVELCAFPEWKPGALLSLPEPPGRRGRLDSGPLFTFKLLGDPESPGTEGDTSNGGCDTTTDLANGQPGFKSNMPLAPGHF
T2 sequence (P23944 whole entry): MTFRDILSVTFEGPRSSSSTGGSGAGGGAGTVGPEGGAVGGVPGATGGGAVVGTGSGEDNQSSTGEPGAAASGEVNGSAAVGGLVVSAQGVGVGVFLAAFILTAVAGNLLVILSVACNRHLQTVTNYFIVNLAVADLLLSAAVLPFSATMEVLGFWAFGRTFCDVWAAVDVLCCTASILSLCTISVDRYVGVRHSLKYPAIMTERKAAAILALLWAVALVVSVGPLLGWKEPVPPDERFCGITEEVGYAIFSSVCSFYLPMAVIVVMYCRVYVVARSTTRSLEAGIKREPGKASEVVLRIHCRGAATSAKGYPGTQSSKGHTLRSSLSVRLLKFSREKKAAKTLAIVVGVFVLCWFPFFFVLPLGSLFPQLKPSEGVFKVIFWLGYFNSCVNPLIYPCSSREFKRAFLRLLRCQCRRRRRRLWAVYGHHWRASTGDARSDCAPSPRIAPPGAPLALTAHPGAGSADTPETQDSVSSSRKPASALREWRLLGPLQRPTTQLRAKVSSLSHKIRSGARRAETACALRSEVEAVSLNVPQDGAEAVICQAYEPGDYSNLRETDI
T2 sequence (P43140 whole entry): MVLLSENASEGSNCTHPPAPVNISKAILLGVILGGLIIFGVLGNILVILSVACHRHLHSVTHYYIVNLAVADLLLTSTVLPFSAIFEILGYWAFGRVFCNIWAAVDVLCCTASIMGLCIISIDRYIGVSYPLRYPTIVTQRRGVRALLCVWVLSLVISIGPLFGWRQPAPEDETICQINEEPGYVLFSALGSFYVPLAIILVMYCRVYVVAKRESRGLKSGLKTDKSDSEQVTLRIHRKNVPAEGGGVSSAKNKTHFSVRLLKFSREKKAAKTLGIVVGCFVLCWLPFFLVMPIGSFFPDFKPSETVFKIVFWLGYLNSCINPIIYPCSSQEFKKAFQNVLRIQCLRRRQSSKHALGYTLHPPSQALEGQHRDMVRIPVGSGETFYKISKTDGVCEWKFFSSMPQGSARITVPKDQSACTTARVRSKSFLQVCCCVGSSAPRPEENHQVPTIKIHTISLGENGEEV

[9] = molecular target: T3, 5-hydroxytryptamine receptor 1A (Rattus norvegicus, UniProt P19327); assay: Displacement of [3H]8OH-DPAT from 5HT1A receptor in rat hippocampal membrane; assay type: cell membranes, Hippocampus
T3 sequence (P19327 whole entry): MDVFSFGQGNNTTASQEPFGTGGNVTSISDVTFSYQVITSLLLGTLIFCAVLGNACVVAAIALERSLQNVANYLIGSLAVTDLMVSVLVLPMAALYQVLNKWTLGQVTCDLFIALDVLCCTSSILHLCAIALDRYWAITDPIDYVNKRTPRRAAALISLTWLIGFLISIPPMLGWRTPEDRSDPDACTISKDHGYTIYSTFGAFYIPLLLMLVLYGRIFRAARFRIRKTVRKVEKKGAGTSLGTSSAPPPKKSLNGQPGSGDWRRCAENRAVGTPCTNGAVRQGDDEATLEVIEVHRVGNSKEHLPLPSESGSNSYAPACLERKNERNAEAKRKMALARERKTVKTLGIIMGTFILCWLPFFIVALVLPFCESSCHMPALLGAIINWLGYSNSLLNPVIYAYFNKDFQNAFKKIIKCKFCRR

[10] = tested on: PC-3; assay: Antiproliferative activity against human PC3 cells expressing EBP after 48 hrs by MTT assay; assay type: functional, cell-based
Procedure, shortened: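 MTT read-out at 48 h in PC-3 cells grown in RPMI 1640 with 10% FBS, 2 mM glutamine, penicillin/streptomycin, 37 °C, 5% CO2. 10 000 cells/well seeded day 1, drugs added day 2 over 1–100 µM (150 or 300 µM for some references). Solvent controls included. MTT 0.5 mg/mL for 3 h, formazan dissolved in DMSO, absorbance at 570 and 630 nm.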

Chain of Sigma non-opioid intracellular receptor 1 (Q60492 whole entry): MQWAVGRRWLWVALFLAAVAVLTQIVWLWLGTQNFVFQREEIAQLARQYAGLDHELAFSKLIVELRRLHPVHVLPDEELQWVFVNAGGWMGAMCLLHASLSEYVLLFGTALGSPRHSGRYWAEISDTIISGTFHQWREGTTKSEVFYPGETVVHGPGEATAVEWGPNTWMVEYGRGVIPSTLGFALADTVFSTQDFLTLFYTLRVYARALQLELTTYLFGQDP
Chain of D(2) dopamine receptor (P61169 whole entry): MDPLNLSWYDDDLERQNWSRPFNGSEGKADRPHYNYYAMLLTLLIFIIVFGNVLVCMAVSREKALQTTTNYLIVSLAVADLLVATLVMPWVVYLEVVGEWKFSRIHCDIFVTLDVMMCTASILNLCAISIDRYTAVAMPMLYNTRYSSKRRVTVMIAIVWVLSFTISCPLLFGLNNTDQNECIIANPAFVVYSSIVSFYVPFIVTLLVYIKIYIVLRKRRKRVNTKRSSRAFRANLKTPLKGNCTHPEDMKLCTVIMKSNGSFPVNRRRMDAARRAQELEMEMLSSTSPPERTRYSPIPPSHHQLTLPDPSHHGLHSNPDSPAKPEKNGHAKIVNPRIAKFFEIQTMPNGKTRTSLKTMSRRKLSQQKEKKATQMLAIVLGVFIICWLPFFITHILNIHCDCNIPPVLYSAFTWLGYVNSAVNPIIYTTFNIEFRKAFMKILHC

Structure (SMILES) | Ki [1] [nM] | Activity [2] [%] | Ki [3] [nM] | Ratio Ki [4] | Ratio Ki [5] | Ki [6] [nM] | Ki [7] [nM] | Ki [8] [nM] | Ki [9] [nM] | EC50 [10] [nM]
COc1cccc(C2=CCC(N3CCN(c4ccccn4)CC3)CC2)c1 (stereo unspecified) | 220 | <10 | 2640 |  |  |  |  |  |  | 
Cc1ccccc1[C@H]1CC[C@H](N2CCN(c3ccccn3)CC2)CC1 | 30.7 | <10 | 9.04 | 3.4 | 3.3 | 29.6 |  |  |  | 
Cc1cccc(C)c1[C@H]1CC[C@@H](N2CCN(c3ccccn3)CC2)CC1 | 6.32 | <10 | 33.1 | 0.2 | 1.8 | 60.2 |  |  |  | 
c1ccc([C@H]2CC[C@@H](N3CCN(c4ccccn4)CC3)CC2)cc1 | 802 | <10 | 49.2 | 16 | 1.3 | 62 |  |  |  | 
COc1cccc([C@H]2CC[C@@H](NCCOc3ccccn3)CC2)c1 | 7.71 | <10 | 23.5 |  |  |  | 783 | > 850 | 373 | 
Fc1cccc(F)c1[C@H]1CC[C@H](N2CCN(c3ccccn3)CC2)CC1 | 190 | <10 | 106 | 1.8 | 1.2 | 138 |  |  |  | 
COc1cccc(OC)c1[C@H]1CC[C@H](N2CCN(c3ccccn3)CC2)CC1 | 215 | <10 | 7 | 31 | 3.6 | 25 |  |  |  | 
Fc1cccc(F)c1[C@H]1CC[C@@H](N2CCN(c3ccccn3)CC2)CC1 | 5170 | <10 | 140 | 37 | 3 | 440 |  |  |  | 37300
COc1cccc([C@H]2CC[C@@H](N3CCN(c4ccccn4)CC3)CC2)c1 | 178 | <10 | 45.4 |  |  | 36.1 | > 850 | 783 | 815 | 
c1ccc([C@H]2CC[C@H](N3CCN(c4ccccn4)CC3)CC2)cc1 | 104 | <10 | 16.8 | 6 | 1.6 | 26.9 |  |  |  | 
CC(C(O)c1ccc(O)cc1)N1CCC(Cc2ccccc2)CC1 (racemic) [IFENPRODIL] |  | <10 | 16.4 |  |  | 2.3 |  |  |  | 25800
COc1ccc([C@H]2CC[C@H](N3CCN(c4ccccn4)CC3)CC2)cc1 | 291 | <10 | 71.6 | 4 | 3 | 222 |  |  |  | 
COc1ccc2c(c1)CCC(CN1CCN(c3ccccn3)CC1)C2 (stereo unspecified) | 358 | <10 | 32.1 |  |  | 1250 |  |  |  | 
COc1cccc(OC)c1[C@H]1CC[C@@H](N2CCN(c3ccccn3)CC2)CC1 | > 6000 | <10 | 4.95 | > 1210 | 138 | 687 |  |  |  | 12900
CCCN(CCC)CCc1ccc(OC)c(OCCc2ccccc2)c1 |  | <10 |  |  |  | 212 |  |  |  | 47000
Cc1ccccc1[C@H]1CC[C@@H](N2CCN(c3ccccn3)CC2)CC1 | 1000 | <10 | 5 | 200 | 14 | 71 |  |  |  | 38000
COc1ccccc1[C@H]1CC[C@H](N2CCN(c3ccccn3)CC2)CC1 | 2.86 | <10 | 13.5 |  | 1.3 | 30 |  |  |  | 
COc1cccc(C2=CCC(N3CCN(c4ccccc4)CC3)CC2)c1 (stereo unspecified) |  | <10 | 460 |  |  |  |  |  |  | 
COc1cccc([C@H]2CC[C@H](N3CCN(c4ccccn4)CC3)CC2)c1 | 24.8 | <10 | 16.2 |  | 2 | 21.9 |  |  |  | 23000
COc1cccc([C@H]2CC[C@@H](N3CCN(c4ccccc4)CC3)CC2)c1 |  | <10 | 1710 |  |  |  | 2380 | 2250 | 183 | 
CC(C)=CCN1CC[C@]2(C)c3cc(O)ccc3C[C@H]1[C@H]2C [(+)-PENTAZOCINE] |  | <10 | > 10 |  |  | 1860 |  |  |  | 86900
Clc1ccccc1[C@H]1CC[C@@H](N2CCN(c3ccccn3)CC2)CC1 | 1090 | <10 | 85.1 | 13 | 1.8 | 150 |  |  |  | 
COc1cccc([C@H]2CC[C@@H](N3CCN(c4cccc5ccccc45)CC3)CC2)c1 | 240 | <10 | 16.7 |  |  |  | 1310 | 5540 | 74 | 
Clc1ccccc1[C@H]1CC[C@H](N2CCN(c3ccccn3)CC2)CC1 | 190 | <10 | 7.21 | 26 | 4 | 29.1 |  |  |  | 
Cc1cccc(C)c1C1=CCC(N2CCN(c3ccccn3)CC2)CC1 (racemic) | 177 | <10 | 46.7 | 3.8 | 2.4 | 113 |  |  |  | 
